Assay results collected from several papers.
Protocols differ between the studies behind these lines.
MAOB: Amine oxidase [flavin-containing] B (MAOB, Homo sapiens, UniProt P27338)
TNFAIP3: TNFAIP3 (Homo sapiens, UniProt P21580)

| SMILES | target | effect on | action | method | concentration | inhibition |
| --- | --- | --- | --- | --- | --- | --- |
| c1ccc(C(NCCNC(c2ccccc2)c2ccccc2)c2ccccc2)cc1 | MAOB | enzyme activity | inhibitor | – | 10 µM | 5% |
| C[C@@H]1CCCN1CCCCOc1ccc2occc(=O)c2c1 | MAOB | enzyme activity | inhibitor | fluorescence | 10 µM | 28% |
| CC(C)C[C@H](NC(=O)[C@H]1O[C@@H]1C(=O)O)C(=O)NCCCCN=C(N)N | Cathepsin L2 (CTSV, Homo sapiens, UniProt O60911) | enzyme activity | inhibitor | – | 5 nM | 17% |
| CN1CCN(CCCOc2ccc3occc(=O)c3c2)CC1 | MAOB | enzyme activity | inhibitor | fluorescence | 10 µM | 20% |
| COCc1c(-c2cc3cc(C)cc(OC)c3s2)c2c(N)ncnn2c1CN1CCNC(=O)C1 | MAOB | enzyme activity | inhibitor | – | 10 µM | 5% |
| CN(CCN1CCC(OC(=O)Nc2ccccc2-c2ccccc2)CC1)C(=O)c1ccc(CN2CCC(C(N)=O)CC2)cc1 | MAOB | enzyme activity | inhibitor | – | 1 µM | -2% |
| COc1cc(Nc2ncc(F)c(Nc3ccc4c(n3)NC(=O)C(C)(C)O4)n2)cc(OC)c1OC | Phosphatidylinositol 3-kinase C2 domain-containing subunit gamma (PIK3C2G, Homo sapiens, UniProt O75747) | binding | – | competition with immobilised ligand | 10 µM | 48% |
| N=C(N)c1ccc2cc(OC(=O)c3ccc(N=C(N)N)cc3)ccc2c1 | TNFAIP3 | enzyme activity | inhibitor | – | 10 µM | 13% |
| COc1ccc(S(=O)(=O)N2CCCCC2)cc1C | Endothelin receptor type B (EDNRB, Homo sapiens, UniProt P24530) | ligand displacement | – | radioligand | 10 µM | < 30% |
| COc1ccc(S(=O)(=O)N(CC(=O)NO)CC(C)C)cc1 | Matrix metalloproteinase-9 (MMP9, Homo sapiens, UniProt P14780, Q279R) | enzyme activity | inhibitor | – | 0.1 µM | 96% |
| O=C(Nc1cccnn1)N1CCN([C@@H]2CCOc3cc(C(F)(F)F)ccc32)CC1 | Matrix metalloproteinase-9 (MMP9, Homo sapiens, UniProt P14780) | enzyme activity | inhibitor | – | 20 µM | 8% |
| CN1CCN(CCCCOc2ccc3occc(=O)c3c2)CC1 | MAOB | enzyme activity | inhibitor | fluorescence | 10 µM | 20% |
| CN(C)C(=O)COC(=O)Cc1ccc(OC(=O)c2ccc(NC(=N)N)cc2)cc1 | TNFAIP3 | enzyme activity | inhibitor | – | 10 µM | 4% |
